Data on four compounds can be found in ChEMBL document CHEMBL4334452, “Monosaccharide Analogues of Anticancer Peptide R-Lycosin-I: Role of Monosaccharide Conjugation in Complexation and the Potential of Lung Cancer Targeting and Therapy” (J Med Chem, 2019).

Data set [1] deals with T1, Solute carrier family 2, facilitated glucose transporter member 1 (Homo sapiens) (UniProt P11166).
T1 sequence (whole entry): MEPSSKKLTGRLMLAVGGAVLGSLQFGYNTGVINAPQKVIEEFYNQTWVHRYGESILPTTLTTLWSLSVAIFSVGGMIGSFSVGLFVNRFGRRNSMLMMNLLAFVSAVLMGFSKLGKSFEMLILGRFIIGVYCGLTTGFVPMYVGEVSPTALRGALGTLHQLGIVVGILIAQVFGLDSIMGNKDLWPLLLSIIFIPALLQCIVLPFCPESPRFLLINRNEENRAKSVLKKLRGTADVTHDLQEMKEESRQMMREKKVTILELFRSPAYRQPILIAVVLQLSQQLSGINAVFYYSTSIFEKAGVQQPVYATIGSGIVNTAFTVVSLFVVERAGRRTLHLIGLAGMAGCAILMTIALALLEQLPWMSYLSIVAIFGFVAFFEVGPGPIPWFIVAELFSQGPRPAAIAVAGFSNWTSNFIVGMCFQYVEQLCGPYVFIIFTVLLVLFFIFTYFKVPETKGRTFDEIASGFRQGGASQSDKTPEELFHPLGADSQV
Put plainly: Binding affinity to GLUT1 in human A549 cells assessed as cytotoxicity by measuring reduction in cell viability at 12.5 uM measured after 2 hrs in presence of GLUT1 inhibitor STF-31 by CCK8 assay. The format is cell-based. The method, boiled down: (§1)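 A549 cells at 2×10^3/well, grown overnight, then preincubated 4 h in F12K/10% FBS with or without STF-31 (1 µM final). […] Incubated a further 2 h at 37 °C; viability by CCK-8.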
(In general: Tetrazolium dyes change colour on reduction, which living cells bring about.)

Data set [2] has as its target T1, Solute carrier family 2, facilitated glucose transporter member 1 (Homo sapiens). Put plainly: Binding affinity to GLUT1 in human A549 cells assessed as cytotoxicity at 12.5 uM measured after 2 hrs by LDH release assay. The format is cell-based. The essentials:
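A549 cells at 2×10^3/well, allowed to adhere overnight, then exposed to peptide over a concentration series for 2 h. LDH release measured with a kit, absorbance at 490 nm. 1% Triton X-100 taken as 100% release; n=3.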
Background: LDH in the medium is a marker of cell lysis.

For data set [3] the target is unchanged. Put plainly: Binding affinity to GLUT1 in human A549 cells assessed as cytotoxicity by measuring reduction in cell viability at 12.5 uM measured after 2 hrs in absence of GLUT1 inhibitor STF-31 by CCK8 assay. The class given is cell-based. The essentials:
as §1

For data set [4], the system named is HEK-293T. As to the kind of experiment: Cytotoxicity against HEK293T cells at 12.5 uM measured after 2 hrs by LDH release assay. The class given is cell-based. The settings on record: human.
The target in data set [5] is T1, Solute carrier family 2, facilitated glucose transporter member 1 (Homo sapiens). As to the kind of experiment: Binding affinity to GLUT1 in human A549 cells assessed as cytotoxicity by measuring reduction in cell viability at 15 uM by trypan blue staining-based assay. The essentials:
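A549 cells stained with trypan blue after peptide treatment at 15 µM. Dead cells appear blue and live cells unstained; live cells were counted.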

Data set [6] has as its system HEK-293T. Put plainly: Cytotoxicity against HEK293T cells assessed as reduction in cell viability measured after 24 hrs by CCK8 assay. The format is cell-based, Homo sapiens. The settings on record: for Activity: human, hek-293t. The essentials: (§2)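 Cells (A549, H460, H1437, PC-3, HGC-27, MDA-MB-231, HEK-293T, L-02) seeded at about 2×10^3/well and grown overnight. Treated 24 h with a peptide concentration series in serum-free medium. Viability by CCK-8; IC50 taken as 50% inhibition versus untreated cells. Average of three experiments, each in triplicate.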

In data set [7] the target is T1, Solute carrier family 2, facilitated glucose transporter member 1 (Homo sapiens). Put plainly: Binding affinity to GLUT1 in human A549 cells assessed as cytotoxicity by measuring reduction in cell viability measured after 24 hrs by CCK8 assay. The format is cell-based. The essentials:
as §2

Molecules are shown by their SMILES. Active and inactive are the calls of the source. The rule behind the calls is not given here. *1 amine or outer side, *2 acyl side, *3 side chain or, on linkers, in order; H or OH if unused. Where a SMILES comes first, the peptide text is derived from it. The star is where a group is joined. X4 = CC(=O)N[C@H]1[C@H](OCCCN*)O[C@H](CO)[C@@H](O)[C@@H]1O; X3 = OC[C@H]1O[C@H](OCCCN*)[C@@H](O)[C@@H](O)[C@@H]1O; X1 = OC[C@H]1O[C@@H](OCCCN*)[C@H](O)[C@@H](O)[C@H]1O; X2 = O[C@@H]1[C@@H](O)[C@H](OCCCN*)OC[C@@H]1O; Glutaryl = O=C(CCCC(=O)[*:2])[*:1]

As usually defined, the IC50 is the concentration needed to halve the response being measured. With `CC[C@H](C)[C@H](NC(=O)[C@H](Cc1ccccc1)NC(=O)[C@H](CCCNC(=N)N)NC(=O)[C@H](C)NC(=O)[C@@H](NC(=O)[C@H](CO)NC(=O)[C@H](CCCNC(=N)N)NC(=O)[C@H](CCSC)NC(=O)[C@H](C)NC(=O)[C@H](CCCNC(=N)N)NC(=O)[C@H](Cc1ccccc1)NC(=O)[C@H](Cc1c[nH]c2ccccc12)NC(=O)CNC(=O)[C@H](CCCNC(=N)N)NC(=O)CCCC(=O)NCCCO[C@@H]1O[C@H](CO)[C@H](O)[C@H](O)[C@H]1O)[C@@H](C)CC)C(=O)N[C@@H](C)C(=O)N[C@@H](CCCNC(=N)N)C(=O)N[C@@H](CCC(=O)O)C(=O)N[C@@H](CCCNC(=N)N)C(=O)N[C@@H](CC(C)C)C(=O)N[C@@H](CCCNC(=N)N)C(=O)N[C@@H](CCC(=O)O)C(=O)N[C@@H](Cc1cnc[nH]1)C(=O)N[C@@H](CC(C)C)C(=O)O` ({X1-Glutaryl}-RGWFRAMRSIARFIARERLREHL-OH), the outcome in data set [1], in data set [2], in data set [3] and in data set [5] was Active. For the same compound, the Activity result in the data set on HEK-293T [4] is given as “Toxic”. Besides, the IC50 with HEK-293T [6] (Homo sapiens, HEK-293T) amounted to 8.3 µM.

As for `CC[C@H](C)[C@H](NC(=O)[C@H](Cc1ccccc1)NC(=O)[C@H](CCCNC(=N)N)NC(=O)[C@H](C)NC(=O)[C@@H](NC(=O)[C@H](CO)NC(=O)[C@H](CCCNC(=N)N)NC(=O)[C@H](CCSC)NC(=O)[C@H](C)NC(=O)[C@H](CCCNC(=N)N)NC(=O)[C@H](Cc1ccccc1)NC(=O)[C@H](Cc1c[nH]c2ccccc12)NC(=O)CNC(=O)[C@H](CCCNC(=N)N)NC(=O)CCCC(=O)NCCCO[C@@H]1OC[C@H](O)[C@H](O)[C@H]1O)[C@@H](C)CC)C(=O)N[C@@H](C)C(=O)N[C@@H](CCCNC(=N)N)C(=O)N[C@@H](CCC(=O)O)C(=O)N[C@@H](CCCNC(=N)N)C(=O)N[C@@H](CC(C)C)C(=O)N[C@@H](CCCNC(=N)N)C(=O)N[C@@H](CCC(=O)O)C(=O)N[C@@H](Cc1cnc[nH]1)C(=O)N[C@@H](CC(C)C)C(=O)O` ({X2-Glutaryl}-RGWFRAMRSIARFIARERLREHL-OH), the result in data set [1], in data set [2], in data set [3] and in data set [5] was Active. For the same compound, the Activity result in the data set with HEK-293T [4] was “Toxic”.

In the case of `CC[C@H](C)[C@H](NC(=O)[C@H](Cc1ccccc1)NC(=O)[C@H](CCCNC(=N)N)NC(=O)[C@H](C)NC(=O)[C@@H](NC(=O)[C@H](CO)NC(=O)[C@H](CCCNC(=N)N)NC(=O)[C@H](CCSC)NC(=O)[C@H](C)NC(=O)[C@H](CCCNC(=N)N)NC(=O)[C@H](Cc1ccccc1)NC(=O)[C@H](Cc1c[nH]c2ccccc12)NC(=O)CNC(=O)[C@H](CCCNC(=N)N)NC(=O)CCCC(=O)NCCCO[C@H]1O[C@H](CO)[C@@H](O)[C@H](O)[C@@H]1O)[C@@H](C)CC)C(=O)N[C@@H](C)C(=O)N[C@@H](CCCNC(=N)N)C(=O)N[C@@H](CCC(=O)O)C(=O)N[C@@H](CCCNC(=N)N)C(=O)N[C@@H](CC(C)C)C(=O)N[C@@H](CCCNC(=N)N)C(=O)N[C@@H](CCC(=O)O)C(=O)N[C@@H](Cc1cnc[nH]1)C(=O)N[C@@H](CC(C)C)C(=O)O` ({X3-Glutaryl}-RGWFRAMRSIARFIARERLREHL-OH), the outcome in data set [5] and in data set [7] was inactive. In addition, the Activity result in the data set with HEK-293T [6] is “Non-Toxic”.

On to `CC[C@H](C)[C@H](NC(=O)[C@H](Cc1ccccc1)NC(=O)[C@H](CCCNC(=N)N)NC(=O)[C@H](C)NC(=O)[C@@H](NC(=O)[C@H](CO)NC(=O)[C@H](CCCNC(=N)N)NC(=O)[C@H](CCSC)NC(=O)[C@H](C)NC(=O)[C@H](CCCNC(=N)N)NC(=O)[C@H](Cc1ccccc1)NC(=O)[C@H](Cc1c[nH]c2ccccc12)NC(=O)CNC(=O)[C@H](CCCNC(=N)N)NC(=O)CCCC(=O)NCCCO[C@@H]1O[C@H](CO)[C@@H](O)[C@H](O)[C@H]1NC(C)=O)[C@@H](C)CC)C(=O)N[C@@H](C)C(=O)N[C@@H](CCCNC(=N)N)C(=O)N[C@@H](CCC(=O)O)C(=O)N[C@@H](CCCNC(=N)N)C(=O)N[C@@H](CC(C)C)C(=O)N[C@@H](CCCNC(=N)N)C(=O)N[C@@H](CCC(=O)O)C(=O)N[C@@H](Cc1cnc[nH]1)C(=O)N[C@@H](CC(C)C)C(=O)O` ({X4-Glutaryl}-RGWFRAMRSIARFIARERLREHL-OH), for which the outcome in data set [5] and in data set [7] was inactive. Also, the Activity entry in the data set on HEK-293T [6] is recorded as “Non-Toxic”.
